Experimental findings from paper PMC6690926 (International Journal of Nanomedicine, 2019) are described below.

Series [1] in a line: In vitro cytotoxicity of Act D. The format is cell-based. Particulars: human, Caco-2 cells. A digest of the protocol:
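Caco-2 cells were seeded at 1×10^4 cells/well in DMEM with 10% FBS and cultured for 24 h. They were then exposed for 5 h to the test compound at 1, 2, 3.2 and 6 µM in HBSS. WST-8 was added for 1 h and absorbance read at 450 nm. Viability is expressed as a percentage of untreated cells; mean ± SD, n=6.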

The nature of series [2]: In vivo pharmacokinetic study in rats. Particulars: Sprague-Dawley, rat, plasma, 25 mg/kg. A digest of the protocol: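 Male Sprague-Dawley rats (6–7 weeks, 200–250 g) received the test formulation orally in water at 25 mg/kg drug equivalent. The IV reference was 5 mg/kg aqueous drug by tail vein. Retro-orbital blood was taken into heparin plus 3.8% sodium citrate, spun at 2,500×g for 15 min at 4 °C, and plasma stored at −70 °C. Plasma was assayed by LC/MS (C18, ESI positive, m/z 428; DAMPA internal standard). Non-compartmental analysis; n=4, mean ± SD.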

A short description of series [3]: In vitro permeability across a Caco-2 cell monolayer. The class given is in vitro ADME. Particulars: human. Background: Caco-2 monolayers are a common model of the intestinal barrier.
The nature of series [4]: Parallel artificial membrane permeability assay. Particulars: PAMPA, pH 6.8. The format is in vitro ADME. The gist of the method:
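PAMPA: donor wells held test formulation diluted in PBS pH 6.8 to 200 µg/mL drug equivalent; receiver wells held PBS pH 6.8. Plates were incubated 5 h at room temperature. Donor and receiver concentrations were measured by HPLC at 254 nm (C18; water pH 3.5/acetonitrile 80:20, 1 mL/min). Effective permeability was calculated with filter area 0.288 cm2, donor volume 0.2 mL and receiver volume 0.3 mL, using equilibrium concentration.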
Background: PAMPA measures passive passage across an artificial lipid membrane.

*1 amine or outer side, *2 acyl side, *3 side chain or, on linkers, in order; H or OH if unused. Where a SMILES comes first, the peptide text is derived from it. Bridges are numbered along the chain shown (N, C = ends). Roman numbers before positions name the chains, in order. [ ]: non-standard residue; d: D form. Actinocin(9to1) = Cc1c2oc3c(C)ccc(C(=O)[*:1])c3nc-2c(C(=O)[*:2])c(N)c1=O; NMeV = CN[C@H](C(=O)O)C(C)C; Sar = CNCC(=O)O

Turning to `Cc1c2oc3c(C)ccc(C(=O)N[C@@H]4C(=O)N[C@H](C(C)C)C(=O)N5CCC[C@H]5C(=O)N(C)CC(=O)N(C)[C@@H](C(C)C)C(=O)O[C@@H]4C)c3nc-2c(C(=O)N[C@@H]2C(=O)N[C@H](C(C)C)C(=O)N3CCC[C@H]3C(=O)N(C)CC(=O)N(C)[C@@H](C(C)C)C(=O)O[C@@H]2C)c(N)c1=O` [Act D, actinomycin D] (I: T[dV]P[Sar][NMeV] / II: T[dV]P[Sar][NMeV]; ester I:1-I:C, II:1-II:C; linker I:N-II:N via Actinocin(9to1)), the viability at 5 h, 3.2 µM in series [1] is 105 ± 6.81%.
In series [2] (oral), `Nc1nc2[nH]cc(CCc3ccc(C(=O)N[C@@H](CCC(=O)O)C(=O)O)cc3)c2c(=O)[nH]1` [PMX, N-[4-[2-(2-amino-3,4-dihydro-4-oxo-7H-pyrrolo[2,3-d]pyrimidin-5-yl)-ethyl]-benzoyl]-L-glutamic acid] had a bioavailability of 5.02 ± 0.57%. Also, in series [2] (po), the AUC(0-inf) is 2.77 ± 0.21 µg·h/mL, the AUC(0-t) was 2.35 ± 0.27 µg·h/mL, the peak level (Cmax) was 1.28 ± 0.17 µg/mL and the Tmax was 0.63 ± 0.25 h. The compound further had a half-life in series [2] (po) of 2.5 ± 0.45 h. The compound further showed a Papp at 5 h, 100 µg/mL in series [3] of 17.8 ± 1.18 nm/s. For the same compound, the apparent permeability coefficient (Papp) at 5 h, 200 µg/mL in series [4] was found to be 2.9 ± 0.8 nm/s.

As usually defined, the viability is a read-out of living cells in per cent, often relative to untreated cells. The bioavailability is the share of a dose that reaches the circulation, judged against a reference dose that is usually intravenous. The term AUC(0-inf) denotes the area under the concentration-time curve extrapolated to infinity. Read a high AUC(0-inf) as more exposure. Usually AUC(0-t) stands for the area under the concentration-time curve up to a stated or last time point. The low end stands for low exposure, the high end for high exposure. Broadly, the Cmax is the maximum level reached in the sampled fluid or tissue. One may read the Tmax as the time from dosing to the highest level. Usually half-life stands for the time needed for the level to fall by half in the phase considered. For orientation: Papp means the rate of passage across a membrane or cell layer, normalised by area and donor concentration.
